In brackets after ≈: the same amount, converted by molar mass.
What was measured:
Calu-1 = experiment: Cytotoxicity against human Calu1 cells at 10 uM after 48 hrs by WST-1 assay; format: functional
Summary of the method: (§1)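 Cells from ATCC were grown in DMEM with 10% heat-inactivated FBS at 37 °C in 5% CO2. Log-phase cells were seeded at 5 × 10^3 per well and left to recover overnight. They were then exposed to a range of compound concentrations for 48 h, with 0.2% DMSO as the vehicle control. CCK-8 (WST) reagent was added for 2 h and absorbance was measured.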

PANC-1 = experiment: Cytotoxicity against human PANC1 cells at 10 uM after 48 hrs by WST-1 assay; format: functional
Summary of the method: (§2)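 Cells from ATCC, grown in DMEM with 10% heat-inactivated FBS at 37 °C in humidified 5% CO2. Log-phase cells seeded at 5 × 10^3 cells/well and left to recover overnight, then exposed to varying compound concentrations for 48 h. Controls received medium with 0.2% DMSO vehicle. CCK-8 ([…]) reagent added at 5 µL/well for 2 h, then absorbance read.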

ACHN = experiment: Cytotoxicity against human ACHN cells at 10 uM after 48 hrs by WST-1 assay; format: functional; summary of the method: as §1
HCT-116 = experiment: Cytotoxicity against human HCT116 cells at 10 uM after 48 hrs by WST-1 assay; format: functional; summary of the method: as §1
NCI-H460 = experiment: Cytotoxicity against human NCI-H460 cells at 10 uM after 48 hrs by WST-1 assay; format: functional; summary of the method: as §2
Escherichia coli [1] = experiment: Antibacterial activity against Escherichia coli ATCC 25922 after 24 hrs by disc diffusion method; format: functional
Summary of the method: (§3)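 Disc diffusion susceptibility test. The Klebsiella pneumoniae strain was a recultured isolate, not an ATCC stock.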

Pseudomonas aeruginosa [2] = experiment: Antibacterial activity against Pseudomonas aeruginosa ATCC 27853 after 24 hrs; format: functional; settings: ATCC 27853, 24 h
Staphylococcus aureus [3] = experiment: Antibacterial activity against Staphylococcus aureus ATCC 25923 after 24 hrs; format: functional; settings: ATCC 25923, 24 h
Klebsiella pneumoniae [4] = experiment: Antibacterial activity against Klebsiella pneumoniae after 24 hrs; format: functional
Pseudomonas aeruginosa [5] = experiment: Antibacterial activity against Pseudomonas aeruginosa ATCC 27853 after 24 hrs by disc diffusion method; format: functional; summary of the method: as §3
Klebsiella pneumoniae [6] = experiment: Antibacterial activity against Klebsiella pneumoniae after 24 hrs by disc diffusion method; format: functional; summary of the method: as §3
Staphylococcus aureus [7] = experiment: Antibacterial activity against Staphylococcus aureus ATCC 25923 after 24 hrs by disc diffusion method; format: functional; summary of the method: as §3
Escherichia coli [8] = experiment: Antibacterial activity against Escherichia coli ATCC 25922 after 24 hrs; format: functional; settings: ATCC 25922, 24 h
[9] = system: Trichophyton mentagrophytes; experiment: Antifungal activity against Trichophyton mentagrophytes after 3 to 4 days by disc diffusion method; format: functional
Aspergillus flavus [10] = experiment: Antifungal activity against Aspergillus flavus NCIM 524 after 3 to 4 days by serial plate dilution method
Aspergillus fumigatus [11] = experiment: Antifungal activity against Aspergillus fumigatus NCIM 902 after 3 to 4 days by disc diffusion method; format: functional
[12] = system: Trichophyton mentagrophytes; experiment: Antifungal activity against Trichophyton mentagrophytes after 3 to 4 days; format: functional
Summary of the method: (§4)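 Compounds were dissolved in DMSO and tested by serial plate dilution. Activity was read as the diameter of the inhibition zone, with ciclopiroxolamine as the reference standard. Penicillium marneffei and Trichophyton mentagrophytes were recultured isolates.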

Aspergillus flavus [13] = experiment: Antifungal activity against Aspergillus flavus NCIM 524 after 3 to 4 days; format: functional
Talaromyces marneffei [14] = experiment: Antifungal activity against Penicillium marneffei after 3 to 4 days by disc diffusion method; format: functional
Talaromyces marneffei [15] = experiment: Antifungal activity against Penicillium marneffei after 3 to 4 days; format: functional
Aspergillus fumigatus [16] = experiment: Antifungal activity against Aspergillus fumigatus NCIM 902 after 3 to 4 days; format: functional; summary of the method: as §4

Compound | Activity (Calu-1) | Activity (PANC-1) | Activity (ACHN) | Activity (HCT-116) | Activity (NCI-H460) | inhibition zone (IZ) (Escherichia coli [1]) | MIC (Pseudomonas aeruginosa [2]) | MIC (Staphylococcus aureus [3]) | MIC (Klebsiella pneumoniae [4]) | inhibition zone (IZ) (Pseudomonas aeruginosa [5]) | inhibition zone (IZ) (Klebsiella pneumoniae [6]) | inhibition zone (IZ) (Staphylococcus aureus [7]) | MIC (Escherichia coli [8]) | inhibition zone (IZ) [9] | inhibition zone (IZ) (Aspergillus flavus [10]) | inhibition zone (IZ) (Aspergillus fumigatus [11]) | MIC [12] | MIC (Aspergillus flavus [13]) | inhibition zone (IZ) (Talaromyces marneffei [14]) | MIC (Talaromyces marneffei [15]) | other results
CCOC(=O)CC(=O)c1cccnc1 | 30% | 35% | 30% | 30% | 19% | – | – | – | – | – | – | – | – | – | – | – | – | – | – | – | –
O=C(O)c1cn(C2CC2)c2cc(N3CCNCC3)c(F)cc2c1=O [CIPROFLOXACIN] | – | – | – | – | – | 32 mm | 6.25 µg/mL (≈ 18.9 µM) | 6.25 µg/mL (≈ 18.9 µM) | 6.25 µg/mL (≈ 18.9 µM) | 28 mm | 23 mm | 23 mm | 6.25 µg/mL (≈ 18.9 µM) | – | – | – | – | – | – | – | –
CCOC(=O)CC(=O)c1nccc2ccccc12 | 30% | 35% | 30% | 26% | 34% | 19 mm | 6.25 µg/mL (≈ 25.7 µM) | 6.25 µg/mL (≈ 25.7 µM) | 6.25 µg/mL (≈ 25.7 µM) | 20 mm | 22 mm | 22 mm | 6.25 µg/mL (≈ 25.7 µM) | 17 mm | 15 mm | 18 mm | 12.5 µg/mL (≈ 51.4 µM) | 12.5 µg/mL (≈ 51.4 µM) | 18 mm | 12.5 µg/mL (≈ 51.4 µM) | MIC (Aspergillus fumigatus [16]): 12.5 µg/mL (≈ 51.4 µM)
CCOC(=O)CC(=O)c1ccccn1 | 22% | 27% | 25% | 21% | 36% | – | – | – | – | – | – | – | – | – | – | – | – | – | – | – | –
CCOC(=O)CC(=O)c1cnc2ccccc2c1 | 23% | 26% | 20% | 28% | 20% | – | – | – | – | – | – | – | – | – | – | – | – | – | – | – | –
CCOC(=O)CC(=O)c1nccn1CCOC | 24% | 26% | 21% | 28% | 14% | – | – | – | – | – | – | – | – | – | – | – | – | – | – | – | –
CCOC(=O)C(C)C(=O)c1nccc2ccccc12 (stereo unspecified) | 20% | 30% | 25% | 24% | 19% | – | – | – | – | – | – | – | – | – | – | – | – | – | – | – | –
CCOC(=O)CC(=O)c1ccncc1 | 12% | 10% | 31% | 39% | 10% | – | – | – | – | – | – | – | – | – | – | – | – | – | – | – | –
CCOC(=O)CC(=O)c1cnccn1 | 16% | 27% | 34% | 30% | 20% | – | – | – | – | – | – | – | – | – | – | – | – | – | – | – | –
CCOC(=O)CC(=O)c1cnc(Cl)cn1 | 31% | 14% | 30% | 40% | 34% | 24 mm | 6.25 µg/mL (≈ 27.3 µM) | 6.25 µg/mL (≈ 27.3 µM) | 6.25 µg/mL (≈ 27.3 µM) | 21 mm | 20 mm | 23 mm | 6.25 µg/mL (≈ 27.3 µM) | 25 mm | 22 mm | 26 mm | 6.25 µg/mL (≈ 27.3 µM) | 6.25 µg/mL (≈ 27.3 µM) | 24 mm | 6.25 µg/mL (≈ 27.3 µM) | MIC (Aspergillus fumigatus [16]): 6.25 µg/mL (≈ 27.3 µM)
CCOC(=O)CC(=O)c1sc(Cl)nc1C | 32% | 29% | 37% | 48% | 24% | – | – | – | – | – | – | – | – | – | – | – | – | – | – | – | –
CCOC(=O)CC(=O)c1cc2ccccc2cn1 | 21% | 23% | 30% | 29% | 17% | 19 mm | 12.5 µg/mL (≈ 51.4 µM) | 12.5 µg/mL (≈ 51.4 µM) | 12.5 µg/mL (≈ 51.4 µM) | 22 mm | 23 mm | 16 mm | 12.5 µg/mL (≈ 51.4 µM) | 23 mm | 27 mm | 23 mm | 6.25 µg/mL (≈ 25.7 µM) | 6.25 µg/mL (≈ 25.7 µM) | 25 mm | 6.25 µg/mL (≈ 25.7 µM) | MIC (Aspergillus fumigatus [16]): 6.25 µg/mL (≈ 25.7 µM)
CCOC(=O)CC(=O)c1nccn1C | 30% | 35% | 30% | 11% | 14% | – | – | – | – | – | – | – | – | – | – | – | – | – | – | – | –
CCOC(=O)CC(=O)c1cccc2sc(Br)nc12 | 19% | 27% | 31% | 39% | 14% | 22 mm | 6.25 µg/mL (≈ 19 µM) | 6.25 µg/mL (≈ 19 µM) | 6.25 µg/mL (≈ 19 µM) | 22 mm | 23 mm | 21 mm | 6.25 µg/mL (≈ 19 µM) | 17 mm | 19 mm | 18 mm | 12.5 µg/mL (≈ 38.1 µM) | 12.5 µg/mL (≈ 38.1 µM) | 17 mm | 12.5 µg/mL (≈ 38.1 µM) | MIC (Aspergillus fumigatus [16]): 12.5 µg/mL (≈ 38.1 µM)
Cc1cc(C2CCCCC2)n(O)c(=O)c1.NCCO [CICLOPIROX OLAMINE] | – | – | – | – | – | – | – | – | – | – | – | – | – | 27 mm | 27 mm | 26 mm | 3.12 µg/mL | 3.12 µg/mL | 23 mm | 6.25 µg/mL | MIC (Aspergillus fumigatus [16]): 6.25 µg/mL
CCOC(=O)CC(=O)c1ncccn1 | 17% | 37% | 10% | 23% | 20% | 24 mm | 6.25 µg/mL (≈ 32.2 µM) | 6.25 µg/mL (≈ 32.2 µM) | 6.25 µg/mL (≈ 32.2 µM) | 22 mm | 23 mm | 22 mm | 6.25 µg/mL (≈ 32.2 µM) | 18 mm | 22 mm | 25 mm | 12.5 µg/mL (≈ 64.4 µM) | 12.5 µg/mL (≈ 64.4 µM) | 17 mm | 12.5 µg/mL (≈ 64.4 µM) | MIC (Aspergillus fumigatus [16]): 12.5 µg/mL (≈ 64.4 µM)
CCOC(=O)CC(=O)c1ccncn1 | 12% | 35% | 15% | 20% | 13% | – | – | – | – | – | – | – | – | – | – | – | – | – | – | – | –
CCOC(=O)CC(=O)c1cn(C(=O)OC(C)(C)C)c2ccccc12 | 20% | 23% | 30% | 33% | 39% | – | – | – | – | – | – | – | – | – | – | – | – | – | – | – | –
